Source: PubChem BioAssay
Apaf1 activ = activators of human Apaf-1 apoptosome, primary screen, biochemical, DEVD-Rh110 fluorescence, uHTS; Apoptotic protease-activating factor 1 (Homo sapiens), O14727; Apaf-1 apoptosome caspase-3 activation; hits give low values; activity change, negative = activation, % at 20 µM; 330,000 compounds, 0.31% hits;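 active = activity change at or below -40% at 20 µM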
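system = biochemical Apaf-1 apoptosome reconstitution | buffer or medium = 20 mM HEPES pH 7.5 with CHAPS, BSA | also added = dATP and cytochrome c as apoptosome triggers, (Z-DEVD)2-Rh110 substrate | incubation = 30 min compound preincubation and 50 min reaction, both room temperature | measured by = fluorescence, 540 nm emission, 480 nm excitation | read-out basis = Caspase-3 cleavage activity downstream of Apaf-1 activation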
Rh110 act interf = Rh110 fluorescence interference by putative Apaf-1 activators, confirmation, artefact control for Apaf-1 activator project, biochemical, 20 µM. shares compounds with Apaf1 activ. quenched caspase reaction, Ex480/Em540. fluorescence interference (activity change), % at 20 µM, hits read low. AID 504616, 2011. 980 tested, under 10 active;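 active = mean activity change at or below -40% when tested at 20 µM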
Apaf-1 act conf2 = Apaf-1 activators, single-dose retest, confirmation, biochemical, fluorescence, DEVD-Rh110, 20 µM; reconstituted apoptosome caspase-3 activity; hits give low values; AID 504617, 2011; 980 compounds, 5% hits; shares compounds with Apaf1 activ; activity change, negative = activation, % at 20 µM;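 active = mean activity change at or below -40%, meaning activation of 40% or more, at 20 µM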
Fluor interf act = fluorescence interference of Apaf-1 activator hits, dose response, artefact control for Apaf-1 activator project. fluorescence interference counterscreen, Apaf-1 activator assay. EC50, µM. AID 588592, 2011. 55 tested, under 10 active. shares compounds with Apaf1 activ; call rule not given here
* hit, by the source's call; · = no result given; + = active, no number. The list is a sample of the results.

SMILES	Apaf1 activ	Rh110 act interf	Apaf-1 act conf2	others
COc1ccc(/C=C2\SC(=S)N(CCC(=O)Nc3ccc(C(=O)O)cc3)C2=O)cc1OC	-364*	4	-133*	Fluor interf act=>100
Cc1cccc(C(=O)N/C(=C\c2ccco2)C(=O)N2CCCC2)c1	-134*	1	4
C1CCC(C(CC2CCCCN2)C2CCCCC2)CC1 (stereo not drawn)	60	·	·
CCOc1cc(CNc2ccc3cn[nH]c3c2)ccc1OC	85	·	·
O=C(O)c1ccc2nc(-c3ccco3)c(-c3ccco3)nc2c1	62	·	·
Cc1[nH][nH]c(=O)c1C(c1ccc(-c2cccc(C(=O)O)c2)o1)c1c(C)[nH][nH]c1=O	78	·	·
NC(=O)C1CCN(C(=O)COc2cccc3ccccc23)CC1	-195*	14	10
O=C(Cc1ccccc1Cl)NC1(O)C(=O)c2ccccc2C1=O	89	·	·
O=C(C(Cc1ccccc1)N1C(=O)c2ccccc2C1=O)N1c2ccccc2CCc2ccccc21 (stereo not drawn)	40	·	·
CN(C)c1cccc2c1c(NC(=O)c1ccc(F)cc1)nn2C	92	·	·
CCOC(=O)CCC(=O)NNC(=O)COc1ccc(C(C)C)cc1Br	-108*	-9	9
O=C(O)CCNc1cc(N2CCN(C(=O)c3ccco3)CC2)c2noc3c2c1C(=O)c1ccccc1-3	81	·	·
CC(C)NC[C@@H](O)c1ccc(O)c(O)c1	43	·	·
C#CCOCCOCCOCCNc1nc(N2CCN(C(=O)[C@H](Cc3cc4ccccc4[nH]3)n3cc([C@@H](N)C(C)CC)nn3)CC2)nc(N2CCN(C(=O)[C@H](CCCCN)n3cc([C@@H](N)CC(C)C)nn3)CC2)n1 (stereo partly drawn)	41	·	·
COc1ccc(SC[C@H](C)CN2CC[C@H](NC(=O)OCc3ccccc3)CCC2=O)cc1	70	·	·
O=C(/C=C\c1ccc2c(c1)OCO2)NC1(C(=O)Nc2ccc3c(c2)OCO3)CCCCC1	-87*	3	14
CCOc1cc(CNc2ccc(N3CCCCC3)cc2)cc(Br)c1OCC(=O)NC(C)(C)C	44	·	·
N#C/C(=C\c1ccc(OCc2ccc(Cl)cc2)cc1)C(=O)Nc1cccc(C(=O)O)c1	-202*	13	-71*	Fluor interf act=>100
Cc1[nH][nH]c(=O)c1C(c1ccc(-c2ccc(F)cc2)o1)c1c(C)[nH][nH]c1=O	72	·	·
Cc1ccc2nc(-c3ccc(NC(=S)NC4CC(C)(C)NC(C)(C)C4)cc3)sc2c1	50	·	·
CC1=NN(c2ccccc2)C(=O)C1	41	·	·
CCCC(=O)OC1CC(C)N(C(=O)c2ccccc2)c2ccc(C)cc21 (stereo not drawn)	-67*	7	17
COC(=O)c1sccc1NC(=O)c1c(C)noc1C	-654*	10	5
COC(=O)c1c(N)n(CCCN2CCOCC2)c2nc3ccccc3nc12	-72*	2	13
CN(C)Cc1cc(O)c(CN(C)C)cc1O	65	·	·
SMILES	Apaf1 activ	Rh110 act interf	Apaf-1 act conf2	others
COc1ccc(C(=O)N(CCc2ccccc2)Cc2ccccc2)cc1S(=O)(=O)N1CCOCC1	45	·	·
NS(=O)(=O)c1ccc(NC2=CC(=O)C(=O)c3ccccc32)cc1	95	·	·
CN1CCc2nc(SCC(=O)Nc3cccc(F)c3)c(C#N)c(-c3cccs3)c2C1	67	·	·
CC(=O)Nc1ccc(S(=O)(=O)/N=C2\C(=O)c3ccccc3C([O-])=C2n2cc[n+](-c3ccccn3)c2)cc1	84	·	·
CC(=O)Nc1c(I)c(NC(C)=O)c(I)c(C(=O)O)c1I	11	·	·
O=c1[nH]nc(CNc2ccc(O)cc2)c2ccccc12	94	·	·
Nc1c(C(=O)NCc2ccccc2)c2nc3ccccc3nc2n1CCCN1CCOCC1	49	·	·
Nc1c(C(=O)NCc2ccco2)c2nc3ccccc3nc2n1CCc1ccc(F)cc1	78	·	·
COC(=O)c1cccc(C23CC4(C2)[C@H](CN(CC2CCCCC2)[C@@H]4c2ccccc2)C3c2ccccc2)c1 (stereo partly drawn)	40	·	·
Cc1ccc(-c2ccc(/C=N/N=C3/NC(=O)C(CC(=O)O)S3)o2)c([N+](=O)[O-])c1 (stereo not drawn)	74	·	·
Cc1cc(N)c2cc(NC(=O)/C=C/c3ccccc3Cl)ccc2n1	64	·	·
CC(C)(C)C(=O)[C@@H]1[C@@H]2C(=O)N(c3ccc4c(c3)OCCO4)C(=O)[C@@H]2C2c3ccccc3C=CN21 (stereo partly drawn)	62	·	·
COC(=O)CCC(=O)OC1(C)C(=O)C=C2C=C(C3CC3)N(Cc3ccccc3)C=C2C1=O (stereo not drawn)	42	·	·
Cc1c(N=Cc2cccs2)c(=O)n(-c2ccccc2)n1C	-182*	1	8
Nc1cccc2cnccc12	67	·	·
S=C(Nc1ccc2[nH]ccc2c1)NC1CCCCC1	-86*	2	21
CC(=O)C(C(C)=O)C1(O)C(=O)c2ccccc2C1=O	86	·	·
CCN(CC)CCN(C(=O)c1ccc(C(=O)c2ccccc2)cc1)c1nc2ccc(OC)cc2s1	44	·	·
O=C1C=C(O)c2cccc(O)c2C1=O	44	·	·
CCC(C)(C)c1ccc(OCCCC[n+]2ccc(C)cc2)c(C(C)(C)CC)c1	48	·	·
O=C(Nc1ccc2nc(-c3ccco3)c(-c3ccco3)nc2c1)NC1CC1	47	·	·
COc1cc(C2C(C#N)=C(C)NC3=C2C(=O)c2ccccc23)cc(OC)c1OC (stereo not drawn)	54	·	·
Cc1ccc(NC(=O)C(C)N2C(=O)C3C4CC(C(Br)C4Br)C3C2=O)cc1 (stereo not drawn)	-419*	0	4
O=C1OC(Nc2ccc3ncccc3c2)c2ccccc21 (stereo not drawn)	82	·	·
O=C(CC1Nc2cccc3cccc(c23)NC1=O)Nc1ccccc1 (stereo not drawn)	96	·	·
SMILES	Apaf1 activ	Rh110 act interf	Apaf-1 act conf2	others
Cc1ccc(/C=N/NC(=O)CNC(=O)c2ccc(S(=O)(=O)N3CCCC3)cc2)o1	-522*	11	8
Oc1ccc(/C=N\Nc2cc(N3CCOCC3)nc(N3CCOCC3)n2)c(O)c1	85	·	·
CN(C)CCCN(C(=O)CCc1ccccc1)c1nc2ccc(Cl)cc2s1	44	·	·
CN(C)c1cc(N/N=C\c2ccccc2)nc(N(C)C)n1	95	·	·
COc1ccc(NC(=O)c2cc(-c3ccncc3)nc3ccc(Br)cc23)cc1OC	45	·	·
COc1ccc(/C=C/C(=O)OCC(=O)N2CCCC2)c(OC)c1	-40*	7	15
